# Laboratory results reported in ChEMBL document CHEMBL2086318, “Synthesis and in vitro antimycobacterial activity of 2-methoxybenzanilides and their thioxo analogues” (Eur J Med Chem, 2012).
# Columns and labels:
# [1] = tested on: Mycobacterium tuberculosis; assay: Antimycobacterial activity against Mycobacterium tuberculosis My 331/88 after 14 days by micromethod; format: functional; conditions: My 331/88, 336 h
# In short: (§1)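 MIC by micromethod at 37 °C, read after 14 and 21 days. Inocula were M. tuberculosis My 331/88 at 10^-3 dilution and M. avium My 330/88 at 10^-5 dilution. Compounds added in DMSO across 1000, 500, 250, 125, 62.5, 32, 16, 8, 4, 2, 1 and 0.5; isoniazid standard in sterile water. MIC taken as the lowest concentration inhibiting growth.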
# [2] = tested on: Mycobacterium tuberculosis; assay: Antimycobacterial activity against Mycobacterium tuberculosis My 331/88 after 21 days by micromethod; format: functional; conditions: My 331/88, 504 h; in short: as §1
# Mycobacterium avium [3] = assay: Antimycobacterial activity against Mycobacterium avium My 330/88 after 14 days by micromethod; format: functional; conditions: My 330/88, 336 h
# Mycobacterium avium [4] = assay: Antimycobacterial activity against Mycobacterium avium My 330/88 after 21 days by micromethod; format: functional; conditions: My 330/88, 504 h
# Mycobacterium kansasii [5] = assay: Antimycobacterial activity against Mycobacterium kansasii My 235/80 after 7 days by micromethod; format: functional; conditions: My 235/80, 168 h
# Mycobacterium kansasii [6] = assay: Antimycobacterial activity against Mycobacterium kansasii My 235/80 after 14 days by micromethod; format: functional; conditions: My 235/80, 336 h
# Mycobacterium kansasii [7] = assay: Antimycobacterial activity against Mycobacterium kansasii My 235/80 after 21 days by micromethod; format: functional; conditions: My 235/80, 504 h
# Mycobacterium kansasii [8] = assay: Antimycobacterial activity against Mycobacterium kansasii My 6509/96 clinical isolate after 7 days by micromethod; format: functional; conditions: My 6509/96, 168 h
# Mycobacterium kansasii [9] = assay: Antimycobacterial activity against Mycobacterium kansasii My 6509/96 clinical isolate after 14 days by micromethod; format: functional; conditions: My 6509/96, 336 h
# Mycobacterium kansasii [10] = assay: Antimycobacterial activity against Mycobacterium kansasii My 6509/96 clinical isolate after 21 days by micromethod; format: functional; conditions: My 6509/96, 504 h
# [11] = target: T1, Isocitrate lyase (Mycobacterium tuberculosis) (UniProt P9WKK7); assay: Inhibition of Mycobacterium tuberculosis H37Rv isocitrate lyase expressed in Escherichia coli BL21(DE3) using (+)-potassium Ds-threo-isocitrate as substrate assessed as glyoxylate phenyl hydrazone formation at 100 umol/L by spectrophotometry
# T1 sequence (whole entry): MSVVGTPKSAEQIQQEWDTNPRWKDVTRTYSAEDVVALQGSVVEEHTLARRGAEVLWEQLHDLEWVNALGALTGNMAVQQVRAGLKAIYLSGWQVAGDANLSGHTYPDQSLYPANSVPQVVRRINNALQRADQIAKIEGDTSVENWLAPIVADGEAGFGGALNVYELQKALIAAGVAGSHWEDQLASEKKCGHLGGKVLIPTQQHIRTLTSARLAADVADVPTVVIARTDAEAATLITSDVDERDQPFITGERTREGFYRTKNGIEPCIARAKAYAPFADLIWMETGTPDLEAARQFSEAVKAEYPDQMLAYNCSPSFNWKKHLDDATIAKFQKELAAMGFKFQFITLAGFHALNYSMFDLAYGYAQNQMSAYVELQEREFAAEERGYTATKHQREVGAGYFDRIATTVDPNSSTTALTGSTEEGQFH
# HepG2 = assay: Cytotoxicity against human HepG2 cells after 24 hrs by CellTiter assay; format: cell-based; conditions: HepG2, 24 h
# In short: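 Hep G2 cells (passage 12), 10,000 per well in MEM with 1% glutamine, 10% FBS and 1% nonessential amino acids, preincubated 24 h at 37 °C, 5% CO2. Compounds dissolved in DMSO, tested at eight concentrations in quadruplicate for 24 h at 37 °C. MTS-type reagent added for 1.5 h, absorbance read at 490 nm. IC50 = concentration reducing viability to 50% of control.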
# [12] = Selectivity ratio of IC50 for human HepG2 cells to MIC for Mycobacterium tuberculosis My 331/88 after 14 days; format: functional
# In short: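 HepG2 cells (passage 12) at 10,000 cells/well in MEM with 10% FBS, 1% glutamine and 1% nonessential amino acids, pre-incubated 24 h at 37 °C, 5% CO2. Compounds in DMSO at eight concentrations in quadruplicate for 24 h. MTS-type reagent added for 1.5 h, absorbance at 490 nm. IC50 from curve fit. SI = IC50 / 14-day MIC against M. tuberculosis 331/88.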
Structure (SMILES),MIC [1],MIC [2],MIC (Mycobacterium avium [3]),MIC (Mycobacterium avium [4]),MIC (Mycobacterium kansasii [5]),MIC (Mycobacterium kansasii [6]),MIC (Mycobacterium kansasii [7]),MIC (Mycobacterium kansasii [8]),MIC (Mycobacterium kansasii [9]),MIC (Mycobacterium kansasii [10]),inhibition [11],IC50 (HepG2),Selectivity ratio [12]
COc1cc(Cl)ccc1C(=S)Nc1ccc(Cl)cc1,4 µM,16 µM,32 µM,32 µM,32 µM,62.5 µM,62.5 µM,16 µM,32 µM,62.5 µM,39%,2.93 µM,0.73
COc1cc(Cl)ccc1C(=S)Nc1cccc(C(F)(F)F)c1,4 µM,8 µM,32 µM,32 µM,16 µM,32 µM,32 µM,16 µM,32 µM,32 µM,23%,1.81 µM,0.45
COc1cc(Cl)ccc1C(=S)Nc1cccc(Cl)c1,4 µM,16 µM,16 µM,16 µM,16 µM,32 µM,32 µM,16 µM,32 µM,32 µM,20%,11.7 µM,2.92
COc1cc(Cl)ccc1C(=S)Nc1ccc(Cl)c(Cl)c1,2 µM,8 µM,32 µM,32 µM,16 µM,32 µM,62.5 µM,16 µM,32 µM,32 µM,17%,6.5 µM,3.25
COc1ccc(Cl)cc1C(=O)Nc1cccc(C(F)(F)F)c1,4 µM,16 µM,125 µM,125 µM,4 µM,4 µM,16 µM,4 µM,4 µM,16 µM,–,–,–
COc1cc(Cl)ccc1C(=S)Nc1cccc(Br)c1,32 µM,32 µM,125 µM,125 µM,125 µM,125 µM,125 µM,125 µM,125 µM,125 µM,–,–,–
COc1cc(Cl)ccc1C(=S)Nc1ccc(Br)cc1,4 µM,16 µM,16 µM,62.5 µM,32 µM,62.5 µM,62.5 µM,16 µM,32 µM,62.5 µM,27%,3.55 µM,0.89
COc1ccc(Cl)cc1C(=O)Nc1ccc(C(F)(F)F)cc1,250 µM,250 µM,250 µM,250 µM,125 µM,500 µM,500 µM,62.5 µM,250 µM,250 µM,–,–,–
COc1ccc(Cl)cc1C(=S)Nc1ccc([N+](=O)[O-])cc1,32 µM,32 µM,250 µM,250 µM,125 µM,250 µM,250 µM,125 µM,250 µM,250 µM,–,–,–
COc1ccc(Cl)cc1C(=S)Nc1ccc(Br)cc1,16 µM,16 µM,16 µM,16 µM,62.5 µM,250 µM,250 µM,16 µM,32 µM,32 µM,–,–,–
COc1cc(Cl)ccc1C(=S)Nc1ccc(C(F)(F)F)cc1,8 µM,16 µM,32 µM,32 µM,16 µM,32 µM,62.5 µM,8 µM,32 µM,32 µM,–,–,–
COc1cc(Cl)ccc1C(=O)Nc1cccc(Cl)c1,125 µM,125 µM,8 µM,32 µM,8 µM,32 µM,32 µM,62.5 µM,62.5 µM,125 µM,–,–,–
COc1cc(Cl)ccc1C(=O)Nc1cccc([N+](=O)[O-])c1,125 µM,125 µM,125 µM,125 µM,125 µM,250 µM,250 µM,125 µM,125 µM,125 µM,–,–,–
COc1cc(Cl)ccc1C(=O)Nc1ccc(C(F)(F)F)cc1,125 µM,125 µM,62.5 µM,125 µM,125 µM,125 µM,125 µM,32 µM,125 µM,125 µM,–,–,–
COc1ccc(Cl)cc1C(=O)Nc1cccc([N+](=O)[O-])c1,125 µM,125 µM,250 µM,250 µM,125 µM,125 µM,125 µM,125 µM,125 µM,125 µM,–,–,–
